Data published in ChEMBL document CHEMBL4229344 (Eur J Med Chem, 2018).

Legend:
[1] = molecular target: Cyclin-dependent kinase-like 2 (Homo sapiens) (UniProt Q92772); experiment: Binding affinity to wild-type human partial length CDKL2 (M1 to D327 residues) expressed in bacterial expression system assessed as residual binding level at 1 uM by Kinomescan method relative to control
[2] = molecular target: Phosphatidylinositol 5-phosphate 4-kinase type-2 beta (Homo sapiens) (UniProt P78356); experiment: Binding affinity to wild-type human full length PIP5K2B (M1 to T416 residues) expressed in bacterial expression system assessed as residual binding level at 1 uM by Kinomescan method relative to control
How it was run: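 KINOMEscan competition binding against 468 purified kinases/mutants, test compound at 1 µM; residual binding relative to control.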

[3] = molecular target: Tyrosine-protein kinase Fyn (Homo sapiens) (UniProt P06241); experiment: Binding affinity to wild-type human partial length FYN (T243 to L534 residues) expressed in bacterial expression system assessed as residual binding level at 1 uM by Kinomescan method relative to control
How it was run: (§1)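 Kinome-wide competition binding screen against a panel of 468 purified kinases/mutants, with the test compound at a single concentration of 1 μM. Read-out is the relative binding activity of each kinase in the presence of compound.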

[4] = molecular target: Mitogen-activated protein kinase kinase kinase 10 (Homo sapiens) (UniProt Q02779); experiment: Binding affinity to wild-type human partial length MLK2 (V52 to W380 residues) expressed in bacterial expression system assessed as residual binding level at 1 uM by Kinomescan method relative to control
[5] = molecular target: Glycogen synthase kinase-3 alpha (Homo sapiens) (UniProt P49840); experiment: Binding affinity to wild-type human full length GSK3A (M1 to S483 residues) expressed in bacterial expression system assessed as residual binding level at 1 uM by Kinomescan method relative to control
How it was run: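 Single-concentration (1 μM) competition-binding screen run by KINOMEscan against a panel of 468 purified kinases and mutants. The read-out is the relative binding activity of the test compound to each kinase.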

[6] = molecular target: Cyclin-dependent kinase-like 5 (Homo sapiens) (UniProt O76039); experiment: Binding affinity to wild-type human partial length CDKL5 (M1 to S337 residues) expressed in mammalian expression system assessed as residual binding level at 1 uM by Kinomescan method relative to control
[7] = molecular target: MAP kinase-activated protein kinase 5 (Homo sapiens) (UniProt Q8IW41); experiment: Binding affinity to wild-type human partial length MAPKAPK5 (M1 to D322 residues) expressed in mammalian expression system assessed as residual binding level at 1 uM by Kinomescan method relative to control
[8] = Oral bioavailability in Sprague-Dawley rat at 10 mg/kg; format: ADME, organism-based; conditions: in vivo
How it was run: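 Male Sprague-Dawley rats, 6–8 weeks old and fasted overnight, dosed IV at 1 mg/kg or PO at 10 mg/kg. Formulation was 5% DMSO/40% PEG400/55% saline (1 mg/mL). Jugular blood collected on heparin from 1 min to 8 h (IV) or 5 min to 24 h (PO). Plasma separated by centrifugation at 2–8 °C and stored at −80 °C.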

[9] = molecular target: Tyrosine-protein kinase TXK (Homo sapiens) (UniProt P42681); experiment: Binding affinity to wild-type human partial length TXK (L238 to W527 residues) expressed in bacterial expression system assessed as residual binding level at 1 uM by Kinomescan method relative to control
[10] = molecular target: Receptor-interacting serine/threonine-protein kinase 1 (Homo sapiens) (UniProt Q13546); experiment: Binding affinity to wild-type human partial length RIPK1 (M1 to K305 residues) expressed in bacterial expression system assessed as residual binding level at 1 uM by Kinomescan method relative to control
How it was run: (§2)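 KINOMEscan competition binding against a panel of 468 purified kinases/mutants, compound tested at 1 μM; readout is relative binding activity versus control.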

[11] = molecular target: Serine/threonine-protein kinase 17A (Homo sapiens) (UniProt Q9UEE5); experiment: Binding affinity to wild-type human partial length DRAK1 (R32 to E363 residues) expressed in bacterial expression system assessed as residual binding level at 1 uM by Kinomescan method relative to control
[12] = molecular target: Serine/threonine-protein kinase N2 (Homo sapiens) (UniProt Q16513); experiment: Binding affinity to wild-type human partial length PKN2 (E634 to C984 residues) expressed in bacterial expression system assessed as residual binding level at 1 uM by Kinomescan method relative to control
[13] = molecular target: TRAF2 and NCK-interacting protein kinase (Homo sapiens) (UniProt Q9UKE5); experiment: Binding affinity to wild-type human partial length TNIK (D4 to K311 residues) expressed in bacterial expression system assessed as residual binding level at 1 uM by Kinomescan method relative to control; how it was run: as §2
[14] = tested on: Epidermal growth factor receptor (Homo sapiens), P00533 [G719C]; experiment: Binding affinity to human partial length EGFR G719C mutant (R669 to V1011 residues) expressed in bacterial expression system assessed as residual binding level at 1 uM by Kinomescan method relative to control
How it was run: (§3)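 Kinome-wide single-concentration binding screen (KINOMEscan) at 1 μM against a panel of 468 purified kinases and mutants. Read-out is relative binding of each kinase compared with control. Selectivity across the panel was summarised as an S(10) score.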

[15] = tested on: Mast/stem cell growth factor receptor Kit (Homo sapiens), P10721 [D816H]; experiment: Binding affinity to human partial length KIT D816H mutant (I571 to D952 residues) expressed in mammalian expression system assessed as residual binding level at 1 uM by Kinomescan method relative to control; how it was run: as §3
[16] = molecular target: Leucine-rich repeat serine/threonine-protein kinase 2 (Homo sapiens) (UniProt Q5S007); experiment: Binding affinity to wild-type human partial length LRRK2 (H970 to E2527 residues) expressed in mammalian expression system assessed as residual binding level at 1 uM by Kinomescan method relative to control
[17] = molecular target: SNF-related serine/threonine-protein kinase (Homo sapiens) (UniProt Q9NRH2); experiment: Binding affinity to wild-type human partial length SNRK (M1 to E339 residues) expressed in mammalian expression system assessed as residual binding level at 1 uM by Kinomescan method relative to control
[18] = molecular target: Dual specificity protein kinase CLK2 (Homo sapiens) (UniProt P49760); experiment: Binding affinity to wild-type human partial length CLK2 (D144 to R498 residues) expressed in bacterial expression system assessed as residual binding level at 1 uM by Kinomescan method relative to control; how it was run: as §1
[19] = molecular target: Tyrosine-protein kinase Fgr (Homo sapiens) (UniProt P09769); experiment: Binding affinity to wild-type human partial length FGR (L233 to T529 residues) expressed in bacterial expression system assessed as residual binding level at 1 uM by Kinomescan method relative to control; how it was run: as §1
[20] = molecular target: Serine/threonine-protein kinase PAK 2 (Homo sapiens) (UniProt Q13177); experiment: Binding affinity to wild-type human partial length PAK2 (P151 to R525 residues) expressed in bacterial expression system assessed as residual binding level at 1 uM by Kinomescan method relative to control; how it was run: as §2
[21] = molecular target: Myosin light chain kinase 2, skeletal/cardiac muscle (Homo sapiens) (UniProt Q9H1R3); experiment: Binding affinity to wild-type human partial length MYLK2 (D258 to K570 residues) expressed in bacterial expression system assessed as residual binding level at 1 uM by Kinomescan method relative to control
Myosin light chain kinase 2, skeletal/cardiac muscle (Homo sapiens), sequence (Q9H1R3 whole entry, the tested form may be a part): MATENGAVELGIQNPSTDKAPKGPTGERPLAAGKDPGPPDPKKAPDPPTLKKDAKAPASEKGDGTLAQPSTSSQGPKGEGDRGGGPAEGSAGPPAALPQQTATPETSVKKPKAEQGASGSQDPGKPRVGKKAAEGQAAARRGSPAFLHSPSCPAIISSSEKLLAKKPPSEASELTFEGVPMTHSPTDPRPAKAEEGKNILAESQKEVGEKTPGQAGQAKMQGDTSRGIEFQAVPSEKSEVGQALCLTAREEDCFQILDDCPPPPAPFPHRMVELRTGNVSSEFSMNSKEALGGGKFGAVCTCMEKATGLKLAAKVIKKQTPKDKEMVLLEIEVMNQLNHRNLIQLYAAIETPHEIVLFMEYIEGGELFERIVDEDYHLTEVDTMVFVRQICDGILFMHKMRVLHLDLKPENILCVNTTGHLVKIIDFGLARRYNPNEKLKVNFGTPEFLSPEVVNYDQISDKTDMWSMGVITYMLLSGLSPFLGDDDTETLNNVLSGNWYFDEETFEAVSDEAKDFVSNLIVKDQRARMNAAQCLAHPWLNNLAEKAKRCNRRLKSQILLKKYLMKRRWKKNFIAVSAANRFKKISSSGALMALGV

Receptor-interacting serine/threonine-protein kinase 1 (Homo sapiens), sequence (Q13546 whole entry, the tested form may be a part): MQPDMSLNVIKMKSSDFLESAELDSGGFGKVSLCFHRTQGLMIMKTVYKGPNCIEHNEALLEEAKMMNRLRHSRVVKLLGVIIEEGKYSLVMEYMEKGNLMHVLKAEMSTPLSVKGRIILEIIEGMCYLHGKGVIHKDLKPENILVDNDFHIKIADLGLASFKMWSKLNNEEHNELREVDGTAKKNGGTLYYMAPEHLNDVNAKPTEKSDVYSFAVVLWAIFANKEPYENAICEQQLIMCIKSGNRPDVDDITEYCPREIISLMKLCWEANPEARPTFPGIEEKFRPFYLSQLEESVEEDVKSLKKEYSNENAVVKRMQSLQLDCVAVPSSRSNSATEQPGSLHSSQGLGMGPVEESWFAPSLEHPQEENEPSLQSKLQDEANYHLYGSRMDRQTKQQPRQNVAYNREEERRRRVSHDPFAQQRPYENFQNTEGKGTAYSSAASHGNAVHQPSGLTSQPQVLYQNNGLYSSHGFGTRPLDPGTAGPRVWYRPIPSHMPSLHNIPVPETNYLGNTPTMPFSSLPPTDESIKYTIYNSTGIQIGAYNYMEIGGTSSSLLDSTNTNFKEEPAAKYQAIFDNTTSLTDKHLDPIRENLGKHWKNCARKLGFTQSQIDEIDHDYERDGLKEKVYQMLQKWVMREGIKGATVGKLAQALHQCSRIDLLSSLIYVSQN
Leucine-rich repeat serine/threonine-protein kinase 2 (Homo sapiens), sequence (Q5S007 whole entry, the tested form may be a part): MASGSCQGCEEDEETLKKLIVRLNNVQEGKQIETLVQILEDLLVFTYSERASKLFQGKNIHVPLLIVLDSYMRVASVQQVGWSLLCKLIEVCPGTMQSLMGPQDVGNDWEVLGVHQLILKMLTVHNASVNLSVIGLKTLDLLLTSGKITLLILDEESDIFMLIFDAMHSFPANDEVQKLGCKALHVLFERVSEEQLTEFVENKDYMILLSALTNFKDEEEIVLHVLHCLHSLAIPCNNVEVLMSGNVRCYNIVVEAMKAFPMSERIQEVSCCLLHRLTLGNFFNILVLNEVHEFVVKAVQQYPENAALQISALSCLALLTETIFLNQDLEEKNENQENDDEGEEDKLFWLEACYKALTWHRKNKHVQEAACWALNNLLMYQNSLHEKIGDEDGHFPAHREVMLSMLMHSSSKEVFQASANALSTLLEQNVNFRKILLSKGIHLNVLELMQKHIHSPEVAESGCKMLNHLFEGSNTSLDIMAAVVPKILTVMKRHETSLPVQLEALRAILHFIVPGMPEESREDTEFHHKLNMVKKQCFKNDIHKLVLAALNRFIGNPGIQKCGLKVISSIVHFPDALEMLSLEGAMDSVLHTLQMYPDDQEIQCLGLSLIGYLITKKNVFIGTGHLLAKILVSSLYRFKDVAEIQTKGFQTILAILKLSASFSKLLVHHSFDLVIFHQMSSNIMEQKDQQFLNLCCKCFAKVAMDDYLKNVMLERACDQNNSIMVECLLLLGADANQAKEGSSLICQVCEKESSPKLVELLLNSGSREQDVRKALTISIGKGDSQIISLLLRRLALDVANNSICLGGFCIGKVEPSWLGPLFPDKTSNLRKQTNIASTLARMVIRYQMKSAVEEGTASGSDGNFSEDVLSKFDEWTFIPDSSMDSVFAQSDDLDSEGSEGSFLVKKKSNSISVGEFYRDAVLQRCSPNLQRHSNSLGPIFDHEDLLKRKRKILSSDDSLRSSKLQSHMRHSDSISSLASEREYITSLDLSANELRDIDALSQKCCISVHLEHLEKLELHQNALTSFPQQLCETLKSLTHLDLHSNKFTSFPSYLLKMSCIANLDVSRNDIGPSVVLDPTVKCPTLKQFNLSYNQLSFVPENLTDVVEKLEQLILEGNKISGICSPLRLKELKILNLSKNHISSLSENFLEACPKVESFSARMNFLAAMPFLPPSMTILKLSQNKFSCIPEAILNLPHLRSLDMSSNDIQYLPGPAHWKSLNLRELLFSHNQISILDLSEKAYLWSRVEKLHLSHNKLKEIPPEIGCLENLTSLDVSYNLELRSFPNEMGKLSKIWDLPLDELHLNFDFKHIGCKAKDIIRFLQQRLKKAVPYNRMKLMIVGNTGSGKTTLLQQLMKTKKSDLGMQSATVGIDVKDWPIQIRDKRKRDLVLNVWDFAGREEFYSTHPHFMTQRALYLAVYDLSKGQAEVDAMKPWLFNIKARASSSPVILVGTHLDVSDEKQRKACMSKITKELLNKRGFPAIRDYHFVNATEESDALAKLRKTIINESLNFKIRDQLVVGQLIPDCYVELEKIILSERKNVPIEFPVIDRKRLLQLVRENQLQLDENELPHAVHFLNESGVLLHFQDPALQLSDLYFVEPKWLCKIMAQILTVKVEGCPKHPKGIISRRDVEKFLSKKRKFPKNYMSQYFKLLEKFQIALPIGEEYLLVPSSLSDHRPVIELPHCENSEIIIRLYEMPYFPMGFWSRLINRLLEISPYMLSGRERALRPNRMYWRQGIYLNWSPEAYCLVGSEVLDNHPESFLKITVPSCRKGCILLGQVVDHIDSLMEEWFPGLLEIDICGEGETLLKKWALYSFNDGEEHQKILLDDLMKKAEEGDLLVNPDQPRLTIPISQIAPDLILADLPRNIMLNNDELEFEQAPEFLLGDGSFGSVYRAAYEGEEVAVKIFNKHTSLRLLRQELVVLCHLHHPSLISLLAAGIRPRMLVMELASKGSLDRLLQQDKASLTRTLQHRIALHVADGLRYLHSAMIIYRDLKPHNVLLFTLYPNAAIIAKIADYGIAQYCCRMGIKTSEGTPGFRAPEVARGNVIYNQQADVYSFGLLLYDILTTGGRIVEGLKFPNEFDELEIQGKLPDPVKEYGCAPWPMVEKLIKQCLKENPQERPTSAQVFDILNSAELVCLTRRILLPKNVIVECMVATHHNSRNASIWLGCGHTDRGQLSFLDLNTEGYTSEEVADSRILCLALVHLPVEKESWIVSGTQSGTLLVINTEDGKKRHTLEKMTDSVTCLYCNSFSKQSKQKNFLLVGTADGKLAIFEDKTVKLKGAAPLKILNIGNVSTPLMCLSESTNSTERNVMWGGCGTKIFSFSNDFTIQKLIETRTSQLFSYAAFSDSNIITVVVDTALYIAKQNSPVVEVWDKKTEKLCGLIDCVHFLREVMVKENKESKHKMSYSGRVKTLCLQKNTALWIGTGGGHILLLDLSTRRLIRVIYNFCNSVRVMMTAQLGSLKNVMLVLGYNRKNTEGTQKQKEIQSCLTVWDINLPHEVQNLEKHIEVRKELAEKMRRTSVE
Mitogen-activated protein kinase kinase kinase 10 (Homo sapiens), sequence (Q02779 whole entry, looked up, the tested form may be a part): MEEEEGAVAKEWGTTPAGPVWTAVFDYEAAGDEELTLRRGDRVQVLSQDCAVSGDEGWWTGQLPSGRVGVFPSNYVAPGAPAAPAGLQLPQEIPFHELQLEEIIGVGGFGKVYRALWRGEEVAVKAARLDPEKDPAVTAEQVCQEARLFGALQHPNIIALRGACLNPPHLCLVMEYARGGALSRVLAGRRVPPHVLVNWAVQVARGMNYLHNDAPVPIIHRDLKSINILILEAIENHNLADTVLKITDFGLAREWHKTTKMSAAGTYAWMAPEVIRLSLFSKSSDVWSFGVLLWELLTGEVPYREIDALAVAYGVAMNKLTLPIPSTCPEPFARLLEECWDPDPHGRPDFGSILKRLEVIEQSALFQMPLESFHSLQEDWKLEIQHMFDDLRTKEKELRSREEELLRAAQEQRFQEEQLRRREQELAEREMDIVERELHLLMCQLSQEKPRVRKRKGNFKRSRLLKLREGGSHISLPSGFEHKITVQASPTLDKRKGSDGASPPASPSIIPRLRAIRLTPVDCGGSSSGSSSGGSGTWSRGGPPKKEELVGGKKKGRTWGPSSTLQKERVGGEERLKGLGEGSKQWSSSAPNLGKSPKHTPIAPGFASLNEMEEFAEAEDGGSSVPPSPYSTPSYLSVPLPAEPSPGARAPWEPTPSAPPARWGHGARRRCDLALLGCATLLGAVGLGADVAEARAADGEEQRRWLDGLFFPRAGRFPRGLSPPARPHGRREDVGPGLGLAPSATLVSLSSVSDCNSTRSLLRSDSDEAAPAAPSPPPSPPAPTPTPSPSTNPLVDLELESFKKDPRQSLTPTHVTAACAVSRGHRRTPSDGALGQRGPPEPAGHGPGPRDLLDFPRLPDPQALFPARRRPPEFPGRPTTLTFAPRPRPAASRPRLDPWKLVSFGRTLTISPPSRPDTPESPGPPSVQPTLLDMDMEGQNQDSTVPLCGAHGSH

For `Cc1ccc(NC(=O)c2ccc(CN(CCN(C)C)C(=O)c3cccnc3)cc2)cc1Nc1nccc(-c2cccnc2)n1`, the Activity [1] was 95%, the Activity [2] was 83% and the Activity [3] was 80%. The Activity [4] was 96%, the Activity [5] was 100% and the Activity [6] was 100%. For the same compound, the Activity [7] was 100%, the bioavailability [8] was 1.96% and the Activity [9] was 100%. For the same compound, the Activity [10] was 89%, the Activity [11] was 77% and the Activity [12] was 96%. The Activity [13] was 83%, the Activity [14] was 88% and the Activity [15] was 100%. For the same compound, the Activity [16] was 100%, the Activity [17] was 100% and the Activity [18] was 73%. It also gave an Activity [19] of 91%, an Activity [20] of 82% and an Activity [21] of 100%.
